Results: ChEMBL document CHEMBL3425411, “Synthesis of β-Carboline-Based N-Heterocyclic Carbenes and Their Antiproliferative and Antimetastatic Activities against Human Breast Cancer Cells” (J Med Chem, 2015)
Calls of active or inactive are those of the source. The calls are words filed in the database; no cut-off is given here.

How the values were obtained:
MDA-MB-231 [1] = assay: Induction of apoptosis in human MDA-MB-231 cells assessed as depolarization of mitochondrial membrane potential after 24 hrs by JC-1 staining-based flow cytometric analysis; type: functional, cell-based
How it was run: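 Cells were seeded in 60 mm dishes, grown 24 h, then treated with compound for 24 h. Cells were stained with JC-1 and analysed by flow cytometry. Depolarization was read as green-only cells and as a fall in red/green fluorescence ratio, normalized to control. Three independent experiments, mean ± SEM.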

MDA-MB-231 [2] = assay: Induction of apoptosis in human MDA-MB-231 cells assessed as early apoptotic cells at 5 uM after 24 hrs by annexin V-propidium iodide/Alexa Fluor 488 staining-based flow cytometric analysis (reference value: 4.05 to 4.68%); type: functional
MDA-MB-231 [3] = assay: Induction of apoptosis in human MDA-MB-231 cells assessed as early apoptotic cells at 10 uM after 24 hrs by annexin V-propidium iodide/Alexa Fluor 488 staining-based flow cytometric analysis (reference value: 4.05 to 4.68%); type: functional
MDA-MB-468 = assay: Cytotoxicity against human MDA-MB-468 cells assessed as growth inhibition after 24 to 72 hrs by MTT assay; type: functional, cell-based
How it was run: (§1)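 About 5000 cells/well were grown 24 h in RPMI-1640 with 10% FBS, then given fresh medium with compound at various concentrations (from 10 mM DMSO stocks) for 24, 48 and 72 h. MTT (5 mg/mL stock) was added for 2 h and formazan dissolved in DMSO. Absorbance was read at 595 nm and expressed as percent proliferation versus DMSO control.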

MCF7 = assay: Cytotoxicity against human MCF7 cells assessed as growth inhibition after 24 to 72 hrs by MTT assay; type: functional, cell-based; how it was run: as §1
MDA-MB-231 [4] = assay: Cell cycle arrest in human MDA-MB-231 cells assessed as accumulation at G2/M phase at 7.5 uM after 24 hrs by propidium iodide staining-based flow cytometric analysis (reference value: 18.2 to 23.1%); type: functional
MDA-MB-231 [5] = assay: Induction of apoptosis in human MDA-MB-231 cells after 24 hrs by annexin V-propidium iodide/Alexa Fluor 488 staining-based flow cytometric analysis; type: functional, cell-based
MDA-MB-231 [6] = assay: Cell cycle arrest in human MDA-MB-231 cells assessed as accumulation at S phase at 2.5 uM after 24 hrs by propidium iodide staining-based flow cytometric analysis (reference value: 32.5 to 34.7%); type: functional
MDA-MB-231 [7] = assay: Cytotoxicity against human MDA-MB-231 cells assessed as growth inhibition after 24 to 72 hrs by MTT assay; type: functional, cell-based; how it was run: as §1
[8] = Cytotoxicity against human H1299 cells assessed as growth inhibition after 24 to 72 hrs by MTT assay; type: functional, cell-based; details: NCI-H1299; how it was run: as §1
Mus musculus = assay: Toxicity in Balb/c mouse allografted with mouse 4T1 cells assessed as reduction in body weight at 10 mg/kg, po administered every alternative day for 5 weeks measured twice a week during compound dosing; type: organism-based; parameters: dose 10 mg/kg, route oral; details: in vivo, 840 h
How it was run: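 Female Balb/c mice, 8 weeks old, given 7 × 10⁵ 4T1 cells into the second right mammary fat pad, plus a booster of about 5 × 10⁵ cells after 4 days. One week later, 10 mg/kg by oral gavage on alternate days for 5 weeks, n = 6. Vehicle-dosed controls. Body weight and tumour size measured twice weekly.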

MDA-MB-231 [9] = assay: Induction of apoptosis in human MDA-MB-231 cells assessed as early apoptotic cells at 7.5 uM after 24 hrs by annexin V-propidium iodide/Alexa Fluor 488 staining-based flow cytometric analysis (reference value: 4.05 to 4.68%); type: functional
MDA-MB-231 [10] = assay: Induction of apoptosis in human MDA-MB-231 cells assessed as late apoptotic cells at 10 uM after 24 hrs by annexin V-propidium iodide/Alexa Fluor 488 staining-based flow cytometric analysis (reference value: 2.08 to 3.78%); type: functional
How it was run: (§2)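 MDA-MB-231 cells, about 2 × 10⁵ per well, seeded in triplicate and treated for 24 h in RPMI-1640 with 10% FBS. Stained with Alexa Fluor 488 annexin V and propidium iodide, then read by flow cytometry. AV+/PI+ events were counted as late apoptotic and reported as percentage of cells relative to control. Three independent experiments, mean ± SEM.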

MDA-MB-231 [11] = assay: Cell cycle arrest in human MDA-MB-231 cells assessed as accumulation at G0/G1 phase at 7.5 uM after 24 hrs by propidium iodide staining-based flow cytometric analysis (reference value: 44.3 to 47.1%); type: functional
MDA-MB-231 [12] = assay: Antimigratory activity against human MDA-MB-231 cells at >= 2.5 uM after 48 hrs by transwell assay
MDA-MB-231 [13] = assay: Cell cycle arrest in human MDA-MB-231 cells assessed as accumulation at G2/M phase after 24 hrs by propidium iodide staining-based flow cytometric analysis; type: functional
MDA-MB-231 [14] = assay: Induction of apoptosis in human MDA-MB-231 cells assessed as late apoptotic cells at 2.5 uM after 24 hrs by annexin V-propidium iodide/Alexa Fluor 488 staining-based flow cytometric analysis (reference value: 2.08 to 3.78%); type: functional; how it was run: as §2
MDA-MB-231 [15] = assay: Cell cycle arrest in human MDA-MB-231 cells assessed as accumulation at S phase at 7.5 uM after 24 hrs by propidium iodide staining-based flow cytometric analysis (reference value: 32.5 to 34.7%); type: functional
MDA-MB-231 [16] = assay: Induction of apoptosis in human MDA-MB-231 cells assessed as late apoptotic cells at 7.5 uM after 24 hrs by annexin V-propidium iodide/Alexa Fluor 488 staining-based flow cytometric analysis (reference value: 2.08 to 3.78%); type: functional; how it was run: as §2
MDA-MB-231 [17] = assay: Cell cycle arrest in human MDA-MB-231 cells assessed as accumulation at G2/M phase at 5 uM after 24 hrs by propidium iodide staining-based flow cytometric analysis (reference value: 18.2 to 23.1%); type: functional
MDA-MB-231 [18] = assay: Cell cycle arrest in human MDA-MB-231 cells assessed as accumulation at G0/G1 phase at 2.5 uM after 24 hrs by propidium iodide staining-based flow cytometric analysis (reference value: 44.3 to 47.1%); type: functional
MDA-MB-231 [19] = assay: Cell cycle arrest in human MDA-MB-231 cells assessed as accumulation at S phase at 5 uM after 24 hrs by propidium iodide staining-based flow cytometric analysis (reference value: 32.5 to 34.7%); type: functional
MDA-MB-231 [20] = assay: Cell cycle arrest in human MDA-MB-231 cells assessed as accumulation at G0/G1 phase at 5 uM after 24 hrs by propidium iodide staining-based flow cytometric analysis (reference value: 44.3 to 47.1%); type: functional
4T1 = assay: Antitumor activity against mouse 4T1 cells allografted in Balb/c mouse assessed as tumor growth inhibition at 10 mg/kg, po administered every alternative day for 5 weeks measured twice a week during compound dosing relative to control; type: functional
How it was run: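 4T1 cells (7 × 10⁵) were injected into the second right mammary fat pad of 8-week-old female Balb/c mice, with a booster of about 5 × 10⁵ cells 4 days later. One week after the booster, dosing began at 10 mg/kg by oral gavage on alternate days for 5 weeks (n = 6). Controls received vehicle. Tumor size and body weight were measured twice weekly.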

MDA-MB-231 [21] = assay: Induction of apoptosis in human MDA-MB-231 cells assessed as late apoptotic cells at 5 uM after 24 hrs by annexin V-propidium iodide/Alexa Fluor 488 staining-based flow cytometric analysis (reference value: 2.08 to 3.78%); type: functional; how it was run: as §2

SMILES	Activity (MDA-MB-231 [1])	Activity (MDA-MB-231 [2])	Activity (MDA-MB-231 [3])	IC50 (MDA-MB-468)	IC50 (MCF7)	Activity (MDA-MB-231 [4])	Activity (MDA-MB-231 [5])	Activity (MDA-MB-231 [6])	IC50 (MDA-MB-231 [7])	IC50 [8]	Activity (Mus musculus)	Activity (MDA-MB-231 [9])	Activity (MDA-MB-231 [10])	Activity (MDA-MB-231 [11])	Activity (MDA-MB-231 [12])	Activity (MDA-MB-231 [13])	Activity (MDA-MB-231 [14])	Activity (MDA-MB-231 [15])	Activity (MDA-MB-231 [16])	Activity (MDA-MB-231 [17])	also measured
COC(=O)c1cc2c3ccccc3[nH]c2c2cn(-c3ccc(C)cc3Br)c[n+]12.[Cl-]	Dose-dependent effect	6.93%	55.63%	5.78 µM	6.9 µM	32.5%	Dose-dependent effect	19.5%	7.28 µM	7.8 µM	Non-toxic	24.22%	25.32%	43%	Active	Dose-dependent effect	3.49%	24.4%	16.58%	34.7%	Activity (MDA-MB-231 [18]): 56.8%; Activity (MDA-MB-231 [19]): 17.9%; Activity (MDA-MB-231 [20]): 47.3%; TGI (4T1): inactive; Activity (MDA-MB-231 [21]): 4.06%
COC(=O)c1cc2c3ccccc3[nH]c2c2cn(-c3ccc(F)cc3Cl)c[n+]12.[Cl-]	Dose-dependent effect	4.72%	14.4%	5.94 µM	6.8 µM	40.6%	Dose-dependent effect	29.8%	4.49 µM	5.13 µM	Non-toxic	12.14%	11.92%	31.1%	Active	Dose-dependent effect	1.16%	28.22%	7.04%	33.9%	Activity (MDA-MB-231 [18]): 46.7%; Activity (MDA-MB-231 [19]): 21.8%; Activity (MDA-MB-231 [20]): 46.6%; TGI (4T1): inactive; Activity (MDA-MB-231 [21]): 3.26%
COC(=O)c1cc2c3ccccc3[nH]c2c2cn(-c3ccc(C(F)(F)F)cc3)c[n+]12.[Cl-]	Dose-dependent effect	5.23%	14.3%	11.1 µM	14.2 µM	38.2%	Dose-dependent effect	26.7%	7.98 µM	4.48 µM	Non-toxic	9.28%	14.31%	34.1%	Active	Dose-dependent effect	2.87%	27.6%	9.02%	35.5%	Activity (MDA-MB-231 [18]): 50.4%; Activity (MDA-MB-231 [19]): 19%; Activity (MDA-MB-231 [20]): 45.3%; inhibition in vivo at 10 mg/kg (4T1; 4T1, 840 h, read-out: TGI): 20%; Activity (MDA-MB-231 [21]): 2.31%
